Measured values as given in PubChem BioAssay.
Inconclusive results are not listed.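 Rule for the calls, unless noted: active = viability increase at or above a cutoff of the median across tested compounds plus 3 SD (cut at about 8.5% in these data, passing the limit was not always enough); inconclusive = some gains above the cutoff, reason not given; inactive = the rest.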

Columns and labels:
[1] = OD615 S. cerevisiae growth inhibition, permissive medium, pilot counter-assay, permissive growth control for S. cerevisiae lifespan shortening project (AID 705;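 active = growth inhibition above 25% in both replicates, a cutoff set 3 SD above the mean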); settings: OD615, 24 h, at 10 µM, hits give high values
Procedure, shortened: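 Timing: 24 h exposure, 30 °C / Material: Saccharomyces cerevisiae strain carrying genetically modified DeaD replicative-lifespan system / Signal: OD at 615 nm / Compound: 10 µM single dose, 0.25% DMSO / Medium: SC raffinose/galactose permissive medium / Evaluation: reduction in yeast growth (OD615)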

[2] = Restrictive medium S. cerevisiae growth inhibition, OD615, pilot screen of yeast lifespan reduction project, restrictive growth control (AID 706;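 active = growth inhibition above a set limit, 3 SD over mean compound inhibition, in both replicates, cut at about 43% in these data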;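 note: modified DeaD lifespan yeast strain shifted to restrictive glucose medium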); settings: OD615, 48 h, at 10 µM, hits give high values
Procedure, shortened: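 System: Engineered S. cerevisiae DeaD strain | Detection: OD615 | Buffer or medium: CSMM-D glucose medium | Doses: 10 µM compound, 0.25% DMSO | Timing: 4 h pre-growth plus 48 h compound exposure, 30 °C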

[3] = viability gain of MRP-1-high H69AR cells under doxorubicin, pilot screen, MRP-1 activator project, CellTiter-Glo, duplicate (AID 807); settings: H69AR viability with doxorubicin, CellTiter-Glo luminescence; at 10 µM; hits give high values;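 note: compound pretreatment 18-22 h then 72 h combined with doxorubicin; 0% = doxorubicin alone and 100% = vehicle without doxorubicin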
[4] = growth suppression of beta-catenin knockout HCT116, pilot screen, human colon tumor cells (AID 823;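 active = cell viability at or below a set limit in both duplicate runs, the limit being the all-compound median minus 4 SD, cut at about 23% in these data, passing the limit was not always enough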;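 note: 0% = wells killed by 20 µM Hyamine and 100% = untreated DMSO cell wells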); settings: CellTiter-Glo, 60 h, at 10 µM, hits give low values
[5] = growth suppression of PTEN-deleted HCT116, pilot screen, cell-based, HCT116 clonal line, CellTiter-Glo (AID 824;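 active = viability at or below 27.92% in each of two runs, the all-compound median minus 4 SD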;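 note: 0% = 20 µM Hyamine control and 100% = vehicle cell control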); settings: 60 h, at 10 µM, hits give low values
[6] = inhibitors of the yeast RAM network, pilot screen, dse1pr::URA3 reporter, 5-FOA selection (AID 869;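 active = inhibition over a set limit, the all-compound mean plus 3 SD, in both replicate runs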;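 note: 0% = DMSO wells with no growth and 100% = 10 µM 1-NA-PP1 with full growth; RAM network block rescues cells from 5-FOA so hits raise OD615 growth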); settings: S. cerevisiae dse1pr::URA3 5-FOA growth, OD615, 2 d; at 10 µM; hits give high values; strain carries analog-sensitive mutant Cbk1 kinase
[7] = RAM signaling pathway blockade in yeast – S. cerevisiae, Pdr1DBD-CYC8 efflux-inhibited sensitized strain, primary screen (AID 1298;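 active = RAM network inhibition above 8.4% in each of two replicates, 3 SD over the compound average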;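 note: 0% = DMSO untreated cells without growth and 100% = 10 µM 1-NA-PP1 full growth; higher means more yeast growth rescued from 5-FOA killing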); settings: S. cerevisiae cbk1-as DSE1-URA3 strain, 5-FOA growth OD615, 2 d; at 50 µM; hits give high values

NC(=O)COc1ccc(=O)n(-c2ccccc2)n1
inactive: growth inhibition [1] 2.42% | growth inhibition [2] 4.29% | viability increase [3] 0.84% | viability [4] 107% | viability [5] 105% | inhibition [6] 1.23% | RAM network inhibition [7] 1.14%

CCn1c(=O)c2cc(C(=O)N3CCN(C(=O)c4ccco4)CC3)sc2c2ccccc21
inactive: growth inhibition [1] -1.96% | growth inhibition [2] -0.815% | viability increase [3] -3.68% | viability [4] 84% | viability [5] 86.3% | inhibition [6] 2.02% | RAM network inhibition [7] 7.64%

CC(C)N(CCCNC(=O)CC1Oc2ccccc2NC1=O)Cc1ccccc1 (stereo unspecified)
inactive: growth inhibition [1] 2.46% | growth inhibition [2] 10.3% | viability increase [3] -1.49% | viability [4] 89.3% | viability [5] 97.7% | inhibition [6] 0.47% | RAM network inhibition [7] 3.18%

Cc1ccc(N(CC(=O)NC2CCC(C)CC2)S(=O)(=O)c2cccnc2)cc1 (stereo unspecified)
inactive: growth inhibition [1] 4.48% | growth inhibition [2] 8.91% | viability increase [3] 0.07% | viability [4] 98.3% | viability [5] 98.1% | inhibition [6] 1.15% | RAM network inhibition [7] -1.86%

O=C(O)CCn1c(-c2ccccc2)cc2c1CCCC2=O
inactive: growth inhibition [1] 1.65% | growth inhibition [2] -0.555% | viability increase [3] -0.35% | viability [4] 95.7% | viability [5] 95% | inhibition [6] 4.84% | RAM network inhibition [7] 0.47%

Cc1cccc(N2CCN(C(=O)C3CCN(c4nnc(-n5cccc5)s4)CC3)CC2C)c1 (stereo unspecified)
inactive: growth inhibition [1] -6.52% | growth inhibition [2] -21.5% | viability increase [3] -1.6% | viability [4] 40.1% | viability [5] 45% | inhibition [6] 0.825% | RAM network inhibition [7] 2.84%

COc1ccc(C(CNC(=O)C2CC(=O)N(Cc3ccc(C)cc3)C2)N(C)C)cc1 (stereo unspecified)
inactive: growth inhibition [1] -1.76% | growth inhibition [2] -7.34% | viability increase [3] -0.21% | viability [4] 96% | viability [5] 95.7% | inhibition [6] 1.3% | RAM network inhibition [7] 1.64%

CCCC(=O)Nc1cc(=O)n(C)c(=O)n1C
inactive: growth inhibition [1] -12.8% | growth inhibition [2] -4.53% | viability increase [3] -1.04% | viability [4] 103% | viability [5] 94.8% | inhibition [6] 0.76% | RAM network inhibition [7] -0.88%

O=C1CC(N2CCN(C(c3ccccc3)c3ccccc3)CC2)C(=O)N1 (stereo unspecified)
inactive: growth inhibition [1] -8.31% | growth inhibition [2] -9.7% | viability increase [3] -1.16% | viability [4] 102% | viability [5] 102% | inhibition [6] 1.03% | RAM network inhibition [7] 5.3%

Cc1csc(NC(=O)CNS(=O)(=O)c2cccs2)n1
inactive: growth inhibition [1] -4.12% | growth inhibition [2] -18.9% | viability increase [3] -2.55% | viability [4] 93.4% | viability [5] 86.8% | inhibition [6] 0.795% | RAM network inhibition [7] 2.18%

COc1cc(CCC(=O)N2CCN(c3ccc(N4CCOCC4)nn3)CC2)cc(OC)c1OC
inactive: growth inhibition [1] 7.64% | growth inhibition [2] 14.6% | viability increase [3] -1.86% | viability [4] 106% | viability [5] 112% | inhibition [6] 0.43% | RAM network inhibition [7] 4.7%

O=C(NC1CCCCC1)C(c1ccccc1)N1CCC2(CC1)OCCO2 (stereo unspecified)
inactive: growth inhibition [1] 0.86% | growth inhibition [2] 6.33% | viability increase [3] -4.79% | viability [4] 97.6% | viability [5] 95.5% | inhibition [6] 1.5% | RAM network inhibition [7] 1.43%

Cc1ccc(S(=O)(=O)/N=C(\CN2CCCCC2)N2CCOCC2)cc1
inactive: growth inhibition [1] -11.4% | growth inhibition [2] -13.2% | viability increase [3] -1.32% | viability [4] 101% | viability [5] 95% | inhibition [6] 0.44% | RAM network inhibition [7] 4.62%

CC(C)(CC(=O)O)Cc1nc(-c2ccc(Cl)cc2)no1
inactive: growth inhibition [1] 2.38% | growth inhibition [2] 10.4% | viability increase [3] 1.26% | viability [4] 100% | viability [5] 93.2% | inhibition [6] 0.855% | RAM network inhibition [7] -3.9%

COc1cccc(-c2nc(CS(=O)CC(=O)O)c(C)o2)c1 (stereo unspecified)
inactive: growth inhibition [1] -1.73% | growth inhibition [2] 2.52% | viability increase [3] -0.27% | viability [4] 99.9% | viability [5] 99.5% | inhibition [6] 1.31% | RAM network inhibition [7] 4.89%

O=C(NC1CCCCCC1)C1C2C=CC3(CN(Cc4cccnc4)C(=O)C13)O2 (stereo unspecified)
inactive: growth inhibition [1] 0.045% | growth inhibition [2] 8.75% | viability increase [3] 0.68% | viability [4] 101% | viability [5] 107% | inhibition [6] 0.18% | RAM network inhibition [7] 1.44%

Cc1nc(-c2ccc(S(=O)(=O)N3CCCCCC3)cc2)cs1
inactive: growth inhibition [1] 10.7% | growth inhibition [2] 2.95% | viability increase [3] -2.37% | viability [4] 90.8% | viability [5] 89.7% | inhibition [6] 0.075% | RAM network inhibition [7] 1.28%

CCCN(CCC)S(=O)(=O)c1ccc(C(=O)N2CCC(=O)c3ccccc32)cc1
inactive: growth inhibition [1] -0.75% | growth inhibition [2] 1.45% | viability increase [3] -5.63% | viability [4] 81.2% | viability [5] 89.7% | inhibition [6] 2.23% | RAM network inhibition [7] 0.93%
